PostGolgi yeast = phenotypic screen on post-Golgi transport, primary screen | post-Golgi transport phenotypic cell assay | inhibition, % at 10 µM | 0.9% of 98,000 active;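 note: yeast cells grown in 1536-well plates; yeast grown about 18 h at 30C before absorbance read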
Yeast growth inh = growth inhibitors of yeast BB579 in restrictive medium, primary screen, yeast lifespan-shortening project, S. cerevisiae | OD615, 48 h | inhibition, % at 10 µM | 0.51% of 140,000 active | AID 804, 2007;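 active = inhibition above a set limit, 3 SD over the mean compound inhibition, cut at about 44% in these data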
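Test system: S. cerevisiae DeaD strain BB579 yeast; Medium: restrictive CSMM-D medium; Compound: one dose, 10 µM compound with 0.25% DMSO; Incubation: 4 h cell preincubation, 48 h compound exposure, 30 °C humidified; Signal: OD at 615 nm; Benchmarks: amphotericin B at 10 µg/mL as positive control.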
Yeast life ext = compounds extending yeast replicative lifespan, primary screen, S. cerevisiae, OD615; S. cerevisiae growth with nicotinamide; deaD strain in restrictive glucose medium; inhibition of the nicotinamide effect, % at 10 µM; 0.68% of 130,000 active; AID 775, 2007;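 active = inhibition above a set limit, placed 3 SD over the median of all compounds, cut at about 26% in these data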;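 note: 0% = nicotinamide-treated wells and 100% = cells grown without nicotinamide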
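Buffer or medium: CSMM-D glucose medium, restrictive; test system: modified budding yeast, DeaD strain; compound: single dose 10 µM compound, 0.25% DMSO; schedule: culture preincubation 4 h, compound exposure 48 h, both 30 °C; detection: optical density (absorbance) at 615 nm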
PostGolgi ctrl = growth inhibition of yeast control strain, primary screen, counter-screen for post-Golgi transport modulator project; efflux-deficient yeast background strain, growth absorbance A615, 16 h; inhibition, % at 10 µM; 5% of 98,000 active
Active calls of the source: *; x = no result given. The entries come from a sample that favours hits as a whole. Cut-off read from the data, not from the text of the source, unless noted: active = inhibition above about 30%; inactive = the rest.

SMILES	PostGolgi yeast	Yeast growth inh	Yeast life ext	PostGolgi ctrl
COc1ccc2oc(=O)c(-c3nnc(NCc4ccco4)s3)cc2c1	39.8*	-19.1	-23.1	-3.2
CN1CCN(C2=Cc3ccccc3Sc3cc(F)ccc32)CC1	x	6.3	x	x
CC(NC(=O)Nn1cnnc1)(C(F)(F)F)C(F)(F)F	0.0	-9.4	3.4	8.1
O=C1CC(N2CCN(c3ccccn3)CC2)C(=O)N1CC(c1ccccc1)c1ccccc1 (configuration not stated)	x	-29.6	x	x
O=C(C#Cc1ccccc1)c1ccc([N+](=O)[O-])cc1	10.6	35.1	20.1	35.6*
O=C(NNc1c2ccccc2nc2ccccc12)c1cccc(O)c1	x	-4.9	-1.0	x
CC(NC(=O)CCCCCCN1C(=O)c2ccccc2C1=O)c1ccc2c(c1)CCCC2 (configuration not stated)	x	-47.1	6.8	x
CC(Sc1ccc(Cl)cc1)C(=O)Nc1ccc2c(c1)OCO2 (configuration not stated)	x	-47.4	x	x
C=C(C(=O)c1ccccc1)C(C)C(=C)C(=O)c1ccccc1	x	-29.0	46.3*	x
C=CCSc1nccc(-c2nn(-c3ccc(C)cc3)ccc2=O)n1	1.9	-10.9	-8.4	34.2*
O=C(O)/C=C/c1cn(Cc2ccccc2)nc1-c1ccccc1	-1.1	-42.9	-13.6	25.2
COc1cccc(Oc2cn[nH]c2-c2ccc(OC)cc2O)c1	94.2*	-21.1	-21.8	92.0*
COc1ccc(C)cc1S(=O)(=O)N(CC(=O)Nc1cccc([N+](=O)[O-])c1)c1ccc(C)c(C)c1	x	-37.1	8.4	x
O=C(Oc1c(Cl)cc(Cl)c2cccnc12)N1CCOCC1	14.2	-23.6	-2.3	21.6
O=C(c1ccccc1C(F)(F)F)N1CCN(S(=O)(=O)c2ccccc2)CC1	1.8	-19.8	-6.2	1.8
CCCCCCn1c(-c2ccco2)nc2oc3cc(OC)ccc3c(=O)c2c1=O	0.3	-1.2	3.4	15.3
CCOc1ccc(NC(=O)c2cccc3c2C(=O)N(Cc2cccnc2)C3)cc1	-4.0	14.2	-28.0	32.4*
CCOc1ccc(N(CC(=O)Nc2cccc(Cl)c2)S(=O)(=O)c2c(C)noc2C)cc1	7.2	-1.2	-12.8	44.7*
Cc1ccc2nsnc2c1S(=O)(=O)NCCc1c(C)[nH]c2ccc(F)cc12	6.4	-1.3	-14.9	-1.5
O=C(CCCc1c[nH]c2ccccc12)Nc1ccc2ccccc2c1	x	-15.4	-0.3	x
CC(Sc1nnc(Cc2cccs2)n1C1CCCCC1)C(=O)N1CCc2ccccc21 (configuration not stated)	-3.1	-35.1	-17.1	34.5*
O=C1CCN2C=Nc3cccc4ccc1c2c34	4.7	56.5*	-11.6	-1.5
Cc1ccc(S(=O)(=O)Nc2cc(C(=O)Nc3cc(C)cc(C)c3)ccc2Cl)cc1	-1.2	-11.0	-3.9	36.8*
CCN(CCCNS(=O)(=O)c1ccc2c(c1)CCN2C(C)=O)c1cccc(C)c1	4.4	-26.6	-3.4	12.4
CCN(CC)CCCN1C(=O)c2oc3ccccc3c(=O)c2C1c1cc(OC)ccc1OC (configuration not stated)	-5.6	-8.5	-15.1	0.6
SMILES	PostGolgi yeast	Yeast growth inh	Yeast life ext	PostGolgi ctrl
O=C(CSc1nc2cc3ccccc3cc2[nH]1)Nc1ccc(F)cc1	2.0	-36.8	-5.9	54.7*
C#CCOC(=O)C(NC(=O)c1ccccc1)=C1CCCCC1	2.7	-63.7	-0.4	14.0
COc1ccc(C(CC(=O)c2ccccc2)S(=O)(=O)c2ccc(C)cc2)cc1 (configuration not stated)	-8.0	-19.5	-15.3	-2.6
COc1ccc(NC(=O)CSc2nc3ccccc3c(=O)n2CCCN2CCCCC2)c(OC)c1	-4.3	-61.0	-8.1	7.2
Cc1cc(NC(=O)C2CCN(S(=O)(=O)c3cnc[nH]3)CC2)ccc1Br	1.6	-2.2	-0.4	-1.3
CCOC(=O)c1c(N)sc2c(OC)c(Br)ccc12	15.9	94.6*	-23.4	44.2*
CCCCC(CC)CN1C(=O)/C(=C/c2ccncc2)SC1=S (configuration not stated)	12.9	-24.8	-8.5	31.8*
CCn1c(SCC(=O)Nc2ccc3c(c2)OCO3)nc2c(c1=O)SC(C)C2 (configuration not stated)	5.6	-4.0	-9.9	74.5*
C/C(=N\N1CCN(c2ccccc2)CC1)c1ccco1	x	-38.7	-1.6	x
COc1cc2c(cc1OC)C(C)N(C(=O)C1COc3ccccc3O1)CC2 (configuration not stated)	8.6	18.4	-21.2	12.6
Cc1ccc(/C(O)=C/C(=O)C(=O)NNC(=O)C(O)(c2ccccc2)c2ccccc2)cc1	x	-35.9	x	x
O=S(=O)(c1ccc(Cl)cc1)c1snnc1-c1ccccc1	6.1	2.6	15.6	34.2*
Cc1ccccc1C(=O)N1CCN(c2ccc(NC(=O)CSc3ccc(Cl)cc3)cc2)CC1	78.5*	-51.1	-4.9	52.7*
COn1c2c(c3c4no[n+]([O-])c4ccc31)CCCC2	-1.0	-3.8	-17.4	14.5
Cc1cccc(Nc2nc(N3CCCC3)nc(N3CCCC3)n2)c1	1.9	-54.6	-14.1	38.0*
N#Cc1nc(COc2ccc(-c3ccccc3)cc2)oc1NCCCN1CCOCC1	78.1*	28.4	-26.6	16.1
COc1ccc(C(=O)NCC(=O)OCC(=O)N2CCCc3ccccc32)cc1	x	-22.3	-1.9	x
CCC(COC(=O)Nc1cccc(C)c1)NC(=O)OCC(C)C (configuration not stated)	-0.3	1.2	-6.9	4.6
CN(C)CCNC(=O)Cn1nc(C(F)F)cc1C1CC1	-3.2	-9.2	4.2	31.6*
CCOc1ccc(CCNC(=O)C2CCC(=O)N2C2CCCCC2)cc1OCC (configuration not stated)	-2.8	-52.4	-2.0	36.4*
CSC1=C(C#N)C(c2ccccc2Cl)C2=C(N1)c1ccccc1C2=O (configuration not stated)	0.3	-21.5	28.5*	3.5
O=c1[nH]c(NCCCO)nc2c1C1(CCCC1)Cc1ccccc1-2	1.1	-22.1	-21.2	18.7
Cc1ccc2cc(CN(Cc3ccccc3)Cc3nnnn3C3CCCC3)c(=O)[nH]c2c1	-11.3	-40.8	-11.4	38.8*
O=C(O)c1cc2nc(-c3ccccc3)cc(C(F)(F)F)n2n1	0.3	28.8	56.8*	-3.5
N#CC1=C(N)Oc2cc3c(cc2C1c1ccc(Cl)cc1)OCO3 (configuration not stated)	-3.8	-22.3	-3.3	30.0*
SMILES	PostGolgi yeast	Yeast growth inh	Yeast life ext	PostGolgi ctrl
CCCCCn1c(CCCNC(=O)CC)nc2ccccc21	2.2	-14.0	-7.0	10.9
COc1ccc(-c2cc(C(F)F)nc(-n3nc(C)cc3C)n2)cc1	-1.0	-57.2	-19.4	31.2*
Cc1cc(OCc2ccc(C(=O)NN=C3CCCC3)cc2)ccc1Cl	x	96.9*	-6.4	x
Oc1ccc(-c2[nH]ncc2-c2ccc(Cl)cc2)c(O)c1	-4.3	-32.3	-23.5	23.4
O=C(Nc1cc(C(F)(F)F)ccc1Cl)C(Sc1cccc[n+]1[O-])c1ccccc1 (configuration not stated)	x	92.7*	-8.0	x
O=C(OCC(=O)N1CCN(C(=O)c2ccco2)CC1)c1cn(-c2ccccc2)nc1-c1ccccc1	47.7*	-29.6	-6.7	100.7*
O=C(COC(=O)c1ccccc1Oc1ccccc1)NC1CCS(=O)(=O)C1 (configuration not stated)	8.3	-55.2	-12.5	12.6
COc1cc(C(=O)NCCOc2cc(C)cc(C)c2)c(Br)c(OC)c1OC	-5.4	-23.2	-8.8	14.4
COc1ccc(NC(=S)NC(NC(=O)c2ccccc2Cl)C(Cl)(Cl)Cl)c([N+](=O)[O-])c1 (configuration not stated)	3.3	-15.9	-3.8	16.1
CN(C)C(=O)c1ccccc1Sc1cc(Cl)ccc1Cl	5.3	-29.0	-6.1	35.3*
CCN1CCN(S(=O)(=O)c2ccc(S(=O)(=O)N(CC)Cc3ccccc3)cc2)CC1	-11.6	-11.6	-10.0	11.7

Compound activity (PubChem)
